The nature of test [1]: inhibitors of TNFa-induced NFkB p65 translocation, primary screen, imaging, HUVEC, MLSMR starter and 10KST1 sets (AID 438;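 active = inhibition above 20% together with a positive visual image hit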;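 note: compound added about 3h40 before a 20 min TNFalpha stimulation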;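 for inhibition: signal is the nuclear over cytoplasmic p65 intensity ratio per well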). Conditions: HUVEC TNFa-induced p65 nuclear translocation; cell count: measured here: nuclei count (cytotoxicity indicator), at 2.08 µM; inhibition: at 2 µM, stronger effect = higher value, 0% TNFa-plus-vehicle, 100% no-TNFa wells.
A short description of test [2]: inhibitors of E-selectin induction by TNFa, primary screen, imaging, HUVEC, immunofluorescence, MLSMR starter and 10KST1 sets (AID 487;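 active = visually confirmed hit in the image check and inhibition above 20%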;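 for inhibition: signal is fraction of cell area covered by stained E-selectin grains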;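 for nuclei count: 100% = median nuclei count of all wells on the same plate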). Conditions: HUVEC TNFalpha-induced E-selectin immunofluorescence imaging, at 2 µM; inhibition: stronger effect = higher value; nuclei count: measured here: cell number, toxicity.
The nature of test [3]: DUSP6 inhibitors restoring Erk phosphorylation by chemical complementation, primary imaging in DUSP6-transfected HeLa (AID 609;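 active = compounds giving at least 50% inhibition in the cell-based MKP-3 phosphatase rescue imaging test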;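 for inhibition: phospho-Erk level distribution per well compared with pooled transfected vehicle control wells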). Conditions: HeLa MKP-3 transfected, phospho-Erk imaging KS statistic, at 10 µM, cells stimulated with TPA for 15 min.
Test [4] addresses Dual specificity protein phosphatase 6 (Homo sapiens) (UniProt Q16828). Described as above. The note with it: HeLa MKP-3 transfected, phospho-Erk imaging KS statistic; at 10 µM; stronger effect = higher value; cells stimulated with TPA for 15 min.
For test [5], the target named is Voltage-gated potassium channel subunit beta-2 (Rattus norvegicus) (UniProt P62483). Briefly: KvBeta enzyme negative modulators, primary screen, biochemical, NADPH fluorescence (AID 622).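 Note: slope of raw intensity against log time taken from 70 to 1610 s.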 The note with it: recombinant KvBeta, 4-cyanobenzaldehyde reduction, at 10 µM, stronger effect = higher value.
Sequence of Voltage-gated potassium channel subunit beta-2 (Rattus norvegicus) (P62483 whole entry, looked up): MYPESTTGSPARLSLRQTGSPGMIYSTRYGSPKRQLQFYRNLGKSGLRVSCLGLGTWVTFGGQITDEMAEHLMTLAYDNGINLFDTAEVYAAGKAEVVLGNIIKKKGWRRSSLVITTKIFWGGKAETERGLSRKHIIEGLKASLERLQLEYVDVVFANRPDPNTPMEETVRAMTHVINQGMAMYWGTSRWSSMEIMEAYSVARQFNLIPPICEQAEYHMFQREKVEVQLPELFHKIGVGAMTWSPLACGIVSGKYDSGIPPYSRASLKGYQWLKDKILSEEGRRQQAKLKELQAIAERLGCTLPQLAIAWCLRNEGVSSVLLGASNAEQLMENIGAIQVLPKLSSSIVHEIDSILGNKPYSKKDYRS
For test [6] the target is unchanged. Briefly: KvBeta positive modulators, primary screen, biochemical, NADPH fluorescence (AID 623;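 active = NADPH fluorescence slope more negative than the mean of all samples by about 3 SD, 99.7% confidence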;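 note: fluorescence intensity change per second fitted from 20 to 320 s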). The note with it: Recombinant KvBeta, NADPH fluorescence decrease slope, 10 min; at 10 µM; stronger effect = lower value.
For test [7], the target named is Alpha-2C adrenergic receptor (Homo sapiens) (UniProt P18825). Kind of test: modulators of alpha2C/GIRK thallium flux, primary screen, cell-based, HEK293 alpha2C/GIRK1/2 (AID 624;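 active = fluorescence slope after compound addition differing from the mean of all screened samples at 99.7% confidence, in either direction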;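 note: slope of fluorescence ratio to pre-addition baseline per second over 15 to 24 s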). Conditions: thallium flux BTC fluorescence, at 10 µM, actives lie on both sides.
Sequence of Alpha-2C adrenergic receptor (Homo sapiens) (P18825 whole entry, looked up): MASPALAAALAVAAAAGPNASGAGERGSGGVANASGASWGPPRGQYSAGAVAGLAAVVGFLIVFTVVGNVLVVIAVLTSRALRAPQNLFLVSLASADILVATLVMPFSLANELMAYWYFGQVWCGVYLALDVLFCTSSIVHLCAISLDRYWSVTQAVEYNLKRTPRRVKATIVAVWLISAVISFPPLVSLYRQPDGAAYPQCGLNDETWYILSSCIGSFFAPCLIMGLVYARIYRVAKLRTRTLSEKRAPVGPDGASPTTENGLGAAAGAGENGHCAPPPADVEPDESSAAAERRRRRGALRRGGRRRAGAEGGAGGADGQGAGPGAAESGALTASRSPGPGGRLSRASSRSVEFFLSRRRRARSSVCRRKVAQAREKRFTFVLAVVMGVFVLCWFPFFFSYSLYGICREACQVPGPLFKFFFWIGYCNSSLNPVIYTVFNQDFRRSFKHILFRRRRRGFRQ
The nature of test [8]: inhibitors of larval lipid processing in zebrafish, primary screen, whole organism, PED6 fluorescence, gall bladder and intestine (AID 686;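 active = a full or partial loss of lipid-probe fluorescence in the fish gall bladder, intestine or both, judged by eye; inactive = no fluorescence loss, or compound toxic to the fish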;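 note: larvae 5 to 7 days old with five fish per well; signal comes from phospholipase A2 cleavage of quenched PED6 carried via bile; overnight exposure to compound and PED6 before scoring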). Conditions: Zebrafish larvae PED6 lipid processing, fluorescence scoring; screened at 20 µM (by protocol). The method, boiled down:
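System: live zebrafish larvae aged 5-7 days, whole organism; measure: graded gall bladder and intestinal fluorescence inhibition per well; incubation: overnight exposure; reagent: ingested quenched lipid PED6 at 100 nM; signal: By-eye fluorescence microscopy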

Test [9] can be described thus: inhibitors of Chlamydomonas gravitaxis, primary screen, whole organism, Chlamydomonas reinhardtii, WT vs cilia-less mutant, absorbance, 96-well (AID 463189;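 active = inhibition at or above 50% relative to wild type and mutant plate controls; inactive = inhibition below 50%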;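 note: 0% = wild type cc124 cells in DMSO and 100% = ciliumless bld1 mutant cells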). Conditions: OD600 absorbance, 2 days, at 10 µM, stronger effect = higher value.
Where [10] appears, read: measured here: cell density z-score.
[11] abbreviates: measured here: nuclear c-Myc green intensity z-score.
Setting [12] is: measured here: nuclear pErk red intensity z-score, stronger effect = higher value.

Active and inactive are the calls of the source.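 Rule for the calls, unless noted: active = fluorescence slope higher than the sample average by over 3 SD (cut at about -0.22 in these data, passing the limit was not always enough); inactive = the rest.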

Sequence of Dual specificity protein phosphatase 6 (Homo sapiens) (Q16828 whole entry, looked up): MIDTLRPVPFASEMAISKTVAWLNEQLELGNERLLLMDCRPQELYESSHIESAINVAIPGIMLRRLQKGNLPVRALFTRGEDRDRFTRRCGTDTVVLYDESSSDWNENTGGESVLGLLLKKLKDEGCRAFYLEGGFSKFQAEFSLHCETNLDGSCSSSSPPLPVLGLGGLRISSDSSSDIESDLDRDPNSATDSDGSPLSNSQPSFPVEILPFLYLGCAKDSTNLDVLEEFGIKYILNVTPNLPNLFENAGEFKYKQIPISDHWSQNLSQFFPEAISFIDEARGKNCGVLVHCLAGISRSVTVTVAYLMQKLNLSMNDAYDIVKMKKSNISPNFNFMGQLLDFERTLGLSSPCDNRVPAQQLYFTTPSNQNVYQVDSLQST

Take `CCOc1cc(CN2CCOCC2)cc(C(C)=O)c1`: in test [1], the cell count amounted to 617. The inhibition in test [1] is -3.9% (inactive); in [2], -113% (inactive); in test [4] it was 15.1% (inactive); in test [9], 38.5% (inactive). The compound also showed a nuclei count in [2] of 110%. In addition, the values for the z-score in [3] (setting [10]), in test [3] (setting [11]) and in test [3] (setting [12]) were 1.86, 1.2 and -0.466, respectively. In [5], the fluorescence slope is -0.573 (inactive). The NADPH fluorescence slope in test [6] is -1.5e-05 (inactive). In addition, the slope in test [7] was 0.00527 (inactive). The call in test [8] was inactive.

Turning to `CCn1c(SC(C)C(=O)O)nc2sc3c(c2c1=O)CCC3` (stereo unspecified), the cell count in [1] stood at 614. Further, the inhibition in test [1] is -11.3% (inactive); in [2] it was 46% (inactive); in [4], -2.29% (inactive); in test [9], 7.74% (inactive). In [2], the nuclei count worked out at 108%. Also, the values for the z-score in test [3] (setting [10]), in test [3] (setting [11]) and in [3] (setting [12]) were 0.34, -0.588 and -0.0983, respectively. Moreover, in test [5], the fluorescence slope is -0.401 (inactive). Also, the NADPH fluorescence slope in [6] was -3.8e-05 (inactive). Moreover, the slope in test [7] was 0.0197 (active). The outcome in [8] was inactive.

On to `Cc1cc(C)nc(NC2=NCC(=O)N2c2ccccc2)n1`, for which, in test [1], the cell count came to 599. In addition, the inhibition is -3.5% (inactive) in test [1], -130% (inactive) in test [2], 3.97% (inactive) in test [4] and -0.727% (inactive) in test [9]. The compound also gave a nuclei count in [2] of 136%. Besides, the z-score in [3] (setting [10]) is 1.19; in [3] (setting [11]), -0.204; in test [3] (setting [12]), -1.47. Besides, the fluorescence slope in [5] was -0.493 (inactive). In addition, the NADPH fluorescence slope in [6] is -3.7e-05 (inactive). Also, the slope in test [7] is 0.00515 (inactive). The compound was classed as inactive in [8].

With `CCN(CC)CCCn1c(C)cc2c(c1=O)C(c1cccc(Cl)c1)C(C#N)=C(N)O2` (stereo unspecified), the cell count in test [1] amounted to 448. In addition, the inhibition in [1] was 13.8% (inactive); in [2], -49.3% (inactive); in test [4], 2.46% (inactive); in test [9], -6.29% (inactive). This compound also registered a nuclei count in test [2] of 146%. Also, the z-score in test [3] (setting [10]) is -0.339; in [3] (setting [11]), 0.269; in test [3] (setting [12]) it was 1.37. In addition, in [5], the fluorescence slope is -0.388 (inactive). Moreover, the NADPH fluorescence slope in test [6] is -4.3e-05 (inactive). In addition, the slope in test [7] is 0.00525 (inactive). In addition, in test [8], the result was inactive.

`CCOC(=O)c1[nH]c2ccc(Br)cc2c1NC(=O)CCN1CCN(C(=O)OCC)CC1`: the cell count in [1] came out at 545. Further, the inhibition was -23.3% (inactive) in test [1], -94.6% (inactive) in test [2], -7.86% (inactive) in test [4] and 18.6% (inactive) in test [9]. The compound further came in with a nuclei count in [2] of 158%. The z-score in [3] (setting [10]) was -0.326; in test [3] (setting [11]), -0.22; in test [3] (setting [12]), -0.0275. Besides, the fluorescence slope in test [5] was -0.522 (inactive). For the same compound, the NADPH fluorescence slope in [6] was -4.7e-05 (inactive). In addition, the slope in test [7] is 0.00482 (inactive). Further, in test [8], the compound was called inactive.

For `O=C1OC(Nc2ccc(Br)cn2)c2ccccc21` (stereo unspecified), the cell count in test [1] worked out at 388. In addition, the inhibition was 2.6% (inactive) in test [1], 47.2% (inactive) in test [2], -8.27% (inactive) in [4] and -9.02% (inactive) in test [9]. In test [2], this compound yielded a nuclei count of 94.3%. For the same compound, the figures for the z-score in [3] (setting [10]), in test [3] (setting [11]) and in test [3] (setting [12]) were -0.833, -0.569 and 0.497, respectively. Moreover, the fluorescence slope in test [5] is -0.44 (inactive). Moreover, in test [6], the NADPH fluorescence slope is -1.7e-06 (inactive). For the same compound, in test [7], the slope is 0.00494 (inactive). In addition, in test [8], the result was inactive.

Turning to `CC(C)Cc1nc(N2CCCCC2)c(C#N)c2c1CCC2`, in test [1], the cell count came to 513. Also, the inhibition in [1] was -0.1% (inactive); in [2] it was -91.7% (inactive); in test [4] it was 1.6e-07% (inactive); in test [9] it was -3.52% (inactive). In [2], this compound came in with a nuclei count of 135%. Besides, the z-score was -1.47 in test [3] (setting [10]), 0.461 in test [3] (setting [11]) and -0.497 in test [3] (setting [12]). Besides, in [5], the fluorescence slope is -0.506 (inactive). The NADPH fluorescence slope in test [6] was -3.4e-06 (inactive). The slope in test [7] was 0.006 (inactive). Besides, the outcome in [8] was “inactive; toxic”.

As usually defined, the inhibition is the drop in the measured response relative to a control, in per cent.

These data come from PubChem BioAssay.
